Most compounds without a hit are left out; they make up all but 1.5% or so of the library.
PKA-R1A activ: activates the PKA-R1A holoenzyme complex; P00514+P68181; PKA-R1A dissociation, Cy5-IP20 fluorescence polarization; scaled: DMSO 0%, 113 µM cGMP 100%; activation, % at 11.4 µM; 340,000 compounds, 0.083% hits; AID 504707;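 active means percent activation above the mean of all tested compounds plus 3 SD, cut at about 19% in these data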;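 further: higher means more PKAc released from R1A so a rise in polarization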
Rin1 Abl inh: blocks binding of human Rin1 to Abl. P00519+Q13671. TR-FRET Rin1/Abl binding, biochemical. inhibition, % at 7.35 µM. 360,000 compounds, 0.4% hits; in the data active means inhibition above about 5%, passing the limit was not always enough
PKA-R2B act: activates the human PKA-R2B holoenzyme complex; 340,000 compounds, 0.079% hits; activation, % at 11.4 µM; AID 504700; PKA-R2B holoenzyme dissociation, Cy5-IP20 fluorescence polarization; R2B truncated from residue 108, S112A mutant; 0% DMSO only, 100% 113 µM cGMP;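 active means activation above a cutoff set at the mean over all compounds plus 3 SD, cut at about 18% in these data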;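 further: higher means more holoenzyme dissociation and a rise in polarization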
Target sequence (P31323 whole entry, looked up, other chains not shown, the tested form may be a part): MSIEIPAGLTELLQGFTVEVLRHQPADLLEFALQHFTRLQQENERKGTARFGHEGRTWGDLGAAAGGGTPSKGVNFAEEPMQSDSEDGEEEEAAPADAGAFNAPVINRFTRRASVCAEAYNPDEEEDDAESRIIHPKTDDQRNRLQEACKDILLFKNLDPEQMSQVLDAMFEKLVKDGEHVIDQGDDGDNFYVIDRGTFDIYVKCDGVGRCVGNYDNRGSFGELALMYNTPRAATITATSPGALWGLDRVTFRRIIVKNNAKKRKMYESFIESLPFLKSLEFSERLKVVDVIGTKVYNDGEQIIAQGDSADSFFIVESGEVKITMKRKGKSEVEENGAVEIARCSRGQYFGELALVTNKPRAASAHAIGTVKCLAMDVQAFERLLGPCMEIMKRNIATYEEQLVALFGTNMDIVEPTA
H9c2 protect: protects H9c2 cardiomyocytes from peroxide injury | H2O2 injury protection, ATPLite, 2 h | protection from H2O2 cell death, % at 20 µM | 360,000 compounds, 0.63% hits | AID 588492;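 active means compounds giving at least 50% protection of heart cells from peroxide-induced death in the single-dose screen, raw or plate-pattern-corrected value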;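 further: 0% = DMSO wells with peroxide and 100% = DMSO wells without peroxide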
TbMetRS inhib: blocks T. brucei methionyl-tRNA synthetase activity. inhibition, % at 11.9 µM. 360,000 compounds, 0.4% hits. purified T. brucei MetRS, ATP depletion, Kinase-Glo luminescence. AID 624268;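 active means inhibition above a per-plate cutoff of the control wells' mean inhibition plus 3 SD, cut at about 5.5% in these data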;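 further: 0% = DMSO wells median and 100% = median of wells with control inhibitor compound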
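Dosing: 11.9 µM compound single dose, 0.9% DMSO; Assay system: purified T. brucei MetRS enzyme; Measured by: Kinase-Glo luciferase luminescence reporting remaining unconsumed ATP; Schedule: 15 min plus 2 h at 25 °C.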
Numbers without * were called inactive; . = not tested or not shown.

SMILES	PKA-R1A activ	Rin1 Abl inh	PKA-R2B act	H9c2 protect	TbMetRS inhib
Cc1nn(-c2ccccc2)c(C)c1/C=N/NC(=O)c1cc(C(C)(C)C)[nH]n1	-13	-3	-7	54*	-1
CCc1nc2ccc(C(=O)Nc3cccc(OCC(=O)N(C)C)c3)cn2c1N(C)Cc1cc2ccccc2s1	.	1	.	54*	0
O=C1NC(c2cccc([N+](=O)[O-])c2)Oc2ccccc21 (stereo unspecified)	-2	-1	-3	9	-1
Cc1sc2ncnc(N3CCC(C(=O)Nc4ccc(OC(F)F)c(Cl)c4)CC3)c2c1C	-2	-2	2	-5	1
O=C(CSc1nc2ccccc2[nH]1)Nc1ccc(F)cc1	1	1	-18	-12	17*
CNC(=O)/C(C#N)=C/c1c(N(Cc2ccccc2)Cc2ccccc2)nc2ccccn2c1=O	-7	-1	1	56*	-1
Cc1sc2nc(COC(=O)c3ccc(O)cc3)[nH]c(=O)c2c1C	-18	-5	-4	27	0
CSCCC(=O)Nc1nc(-c2ccccn2)cs1	3	2	3	37	-1
CCOC(=O)[C@]12CCCC=C1N(Cc1ccc(Cl)cc1Cl)C(=O)[C@H](CC(=O)NCc1cccc3ccccc13)C2	.	.	.	.	0
COc1cccc(/C=N/NC(=O)CSCC(=O)Nc2ccccc2)c1O	-4	-2	-6	55*	-1
COc1cc2[nH]c(=O)n3nc(-c4ccccc4)nc3c2cc1OC	4	3	-1	95*	-1
COc1cccc(/C=N\NC(=O)C2C(=O)NCC2c2ccccc2)c1O (stereo unspecified)	-6	-2	-5	72*	0
CCN(CC)S(=O)(=O)c1ccc(Nc2nc3ccccc3n3nnnc23)cc1	8	-1	6	83*	0
O=C(NCc1ccccc1)C1=C[C@H](c2ccc(C(F)(F)F)cc2)C[C@H](OCCCCO)O1	-3	3	7	-4	0
COc1ccc(CCNC(=O)C2(C)CCC(=O)N2Cc2ccc(C)cc2)cc1OC (stereo unspecified)	-1	0	-1	0	-1
COc1ccc2[nH]c(C(=O)O)c(NS(=O)(=O)c3ccc(C)cc3C)c2c1	-1	-2	5	3	0
COc1ccc(NC(=O)C2CC(=O)n3c(nc4ccccc43)N2)cc1 (stereo unspecified)	0	0	-8	-7	0
O=C(NCCN1CCOCC1)c1cnn2c(-c3ccccc3)cc(-c3ccccc3)nc12	-1	-7	6	79*	-2
CCOC(=O)N1CCN(C(=O)C2CCN(C(=O)Nc3ccccc3)CC2)CC1	16	3	4	3	0
COc1ccc(NC(=O)N(C)C[C@H]2Oc3c(NC(=O)Nc4ccc(C(F)(F)F)cc4)cccc3C(=O)N([C@H](C)CO)C[C@@H]2C)cc1	-11	-3	-21	59*	-1
Cc1cccc(NC(=O)C(C)C(=O)c2ccccc2)c1 (stereo unspecified)	-6	-1	2	4	0
CC(C)(C)c1nn(-c2ccccc2)c2[nH]c(=O)c(CNCc3ccco3)cc12	-3	-1	-5	79*	-1
CCOC(=O)c1[nH]c(=O)[nH]c1CSc1ccccn1	-6	2	1	-1	0
COc1ccc(OC)c(C(=O)COC(=O)c2ccc([N+](=O)[O-])o2)c1	-11	1	-7	54*	0
COc1ccc(Nc2nnc(-c3ccc(O)cc3)c3ccccc23)cc1C(N)=O	-6	-2	-12	57*	0
SMILES	PKA-R1A activ	Rin1 Abl inh	PKA-R2B act	H9c2 protect	TbMetRS inhib
C/C(N)=C(/C#N)C(=O)CSc1nnc(Nc2ccccc2)s1	2	3	-6	57*	0
COc1cccc(/C=N/NC(=O)C(=O)N2CCCCCC2)c1O	-1	-4	1	45	0
Cc1cccc(C(=O)Nc2ccc(O)cc2C(=O)O)c1	-6	3	-2	4	0
CCc1ccc2c(c1)C1(SC(NC(C)=O)=NN1C(C)=O)C(=O)N2CC (stereo unspecified)	-6	0	-8	5	0
CCc1cccc(NC(=O)Cn2cc3c(n2)CCCC3)c1	-7	-1	-13	8	0
Cc1ccc(/C=N/NC(=O)c2c(-c3ccccc3)noc2C)c(O)c1	-3	-2	-4	54*	0
COc1cccc(/C=N/NC(=O)c2ccncc2)c1OC(=O)c1ccc(Br)cc1	-4	-2	-11	55*	-1
CC1CN(S(=O)(=O)c2ccccc2)C(C)N1C(=O)N1CCOCC1 (stereo unspecified)	0	-2	-4	-1	0
Cc1ccc(C(=O)N2CCCC2(C)C(=O)NCC(C)C)cc1F (stereo unspecified)	.	-1	.	-1	0
COc1ccc(NC(=O)C[C@H]2C(=O)N(c3ccc(Br)cc3)C[C@@H]2CSC)cc1	-5	-1	-3	-9	-1
COc1cccc(NC(=O)Cn2cc(C=O)c3ccccc32)c1	-4	2	-1	-12	4
COc1ccc([C@@H]2C[C@H]3[C@@H](CN2S(=O)(=O)c2ccccc2)C(=O)C[C@@H](c2cccc4ccccc24)N3S(=O)(=O)c2ccc(C)cc2)cc1	-11	-1	-3	4	1
COc1cccc(-c2nc(N3CCN(C)CC3)c3ccccc3n2)c1O	-10	-4	0	51*	0
Cn1cnnc1SCc1ccc(C(=O)N=Nc2c(O)n(Cc3ccc(Cl)cc3)c3ccccc23)cc1	-6	-6	10	54*	-1
O=C(CN(C(=O)Cn1nnc(-c2cccs2)n1)c1cnc2ccccc2c1)NCC1CCCO1 (stereo unspecified)	-6	0	2	83*	-1
CC(=O)Nc1ccc(/C(C)=N/Nc2nc(Nc3cccc4ccccc34)nc(N3CCOCC3)n2)cc1	2	-2	-12	63*	0
CN1CCC(C(=O)N2CCCC(C(=O)c3ccc4c5c(cccc35)CC4)C2)CC1 (stereo unspecified)	1	-6	-2	3	-1
c1ccc2c(c1)nc(Nc1ccc3c(c1)OCO3)c1nnnn12	0	0	4	56*	0
CCOC(=O)c1ccc(NC(=O)c2nc[nH]c2C(=O)NCCCCCNC(=O)OC(C)(C)C)cc1	0	1	12	79*	0
CCC1(CC)NC(=O)N(CC(=O)Nc2cccc3ccccc23)C1=O	6	0	1	6	0
O=C(Nc1ccc(S(=O)(=O)N2CCCC2)cc1)C1CCN(S(=O)(=O)c2ccc(F)cc2)CC1	-10	0	-6	-2	0
CC(=O)Nc1c(-c2ccccc2)c2cc(Br)ccc2[nH]c1=O	-2	0	-7	1	0
CC(N=Cc1cccc(O)c1O)c1ccccc1 (stereo unspecified)	9	3	-1	59*	0
CCOC(=O)c1ccc(NC(=O)c2nc[nH]c2C(=O)NCCCNC(=O)c2[nH]cnc2C(=O)Nc2ccc(C(=O)OCC)cc2)cc1	4	1	9	44	0

Bioassay records from PubChem BioAssay.
